Hits are enriched below; roughly 0.72% of the tested compounds scored in any of these assays.
hIAP block = blocks human intestinal alkaline phosphatase. P09923. purified IAP, CDP-Star luminescence, 30 min. inhibition, % at 10 µM. actives 0.12% (n = 330,000);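 active = inhibition reaching a set limit with compound at 10 µM in the primary screen, cut at about 35% in these data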
Target sequence (P09923 whole entry, looked up): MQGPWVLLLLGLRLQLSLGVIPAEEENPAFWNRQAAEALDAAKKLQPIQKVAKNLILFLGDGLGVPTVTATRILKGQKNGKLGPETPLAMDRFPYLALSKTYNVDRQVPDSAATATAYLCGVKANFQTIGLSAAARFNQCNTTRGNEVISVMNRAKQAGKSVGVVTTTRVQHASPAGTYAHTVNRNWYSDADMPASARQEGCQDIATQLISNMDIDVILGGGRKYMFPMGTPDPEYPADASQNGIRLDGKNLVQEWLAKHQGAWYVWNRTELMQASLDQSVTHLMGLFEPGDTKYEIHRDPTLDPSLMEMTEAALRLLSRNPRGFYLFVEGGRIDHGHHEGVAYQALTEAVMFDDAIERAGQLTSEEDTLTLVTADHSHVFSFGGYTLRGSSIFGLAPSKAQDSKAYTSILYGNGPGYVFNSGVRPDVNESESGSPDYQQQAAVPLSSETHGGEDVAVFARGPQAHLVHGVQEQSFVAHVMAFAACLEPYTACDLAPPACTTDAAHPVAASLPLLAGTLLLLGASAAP
mIAP activ = mouse IAP activation; activation factor at 10 µM; muIAP, CDP-Star luminescence, 30 min; stronger effect = higher value; 1 = vehicle-only enzyme signal, 0 = enzyme-free wells; actives 0.24% (n = 330,000);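 active = activation factor of at least 2 at 20 µM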
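System: Mouse IAP enzyme | Also added: CDP-Star substrate | Dosing: Compounds dispensed in DMSO | Schedule: 30 min enzyme-substrate-compound incubation at room temperature | Technique: Chemiluminescence readout | Control set: DMSO-only wells and no-enzyme negative control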
bIAP inhibitor = intestinal alkaline phosphatase (bovine) inhibition; purified bovine IAP, CDP-star luminescence, 30 min; inhibition, % at 20 µM; 190,000 tested, under 10 active;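 active = over 50% inhibition of intestinal alkaline phosphatase at 20 µM in the single-dose screen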
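Assay system: bovine IAP enzyme; medium: DEA buffer 100 mM, pH 9.8, with MgCl2 1.0 mM, ZnCl2 0.02 mM; doses: 20 µM single dose; incubation: enzyme reaction for 30 min at room temperature; detection: CDP-star luminescence signal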
mIAP block = blocks mouse intestinal alkaline phosphatase | inhibition, % at 10 µM | actives 0.2% (n = 330,000) | AID 2806 | purified mouse IAP, CDP-Star luminescence, 30 min;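 active = inhibition of at least 40% at 10 µM in the primary screen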
hIAP activ = human IAP activation. P09923. purified human IAP, CDP-Star luminescence, 30 min; stronger effect = higher value; 1 = vehicle-only enzyme, 0 = enzyme-free background. activation factor at 10 µM. actives 0.16% (n = 330,000). AID 2524;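 active = activation factor of the enzyme at least 2-fold when tested at 20 µM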
bIAP act = increases bovine intestinal alkaline phosphatase activity; purified bovine IAP, CDP-star luminescence, 30 min; stronger effect = higher value; fold of DMSO-control signal, blank-subtracted; activation factor at 20 µM; actives 0.17% (n = 200,000); AID 1016;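 active = activation factor of 2 or more at 20 µM, a signal rise over negative controls twice the positive control's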
hIAP act confirm = human IAP activation confirmation | activation (%Activity, negative = activation), % at 8.3 µM | purified IAP, CDP-Star luminescence, 30 min; stronger effect = lower value | actives 10% (n = 880) | shares compounds with hIAP activ;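 active = at least twofold enzyme activation in any of six single-dose repeats, which the averaged readout prints as negative percent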
A number is an active result; i = inactive; nt = no result given.

SMILES	hIAP block	mIAP activ	bIAP inhibitor	mIAP block	hIAP activ	bIAP act	hIAP act confirm
Cc1ccc(NC(=S)NCCSc2ccc(Cl)cc2)cc1	i	2.27	i	i	2.33	i	i
COc1ccc(NC(=O)c2cc(-c3cc(C)c(C)cc3O)n[nH]2)c(OC)c1	i	i	nt	i	2.1	nt	i
COc1ccc(NC(=O)C2CCC(CNc3c(N4CCC(C)CC4)c(=O)c3=O)CC2)cc1OC (stereo unspecified)	i	i	i	i	i	3.1	nt
CC(C)Cc1nc2ccccc2[nH]1	i	i	nt	i	i	nt	nt
O=C(NNC(=O)C1CCCCC1)c1ccco1	i	i	i	i	i	i	nt
O=C(Nc1ccc(Cl)cc1)c1nc[nH]c1C(=O)NCCCNC(=O)c1[nH]cnc1C(=O)Nc1ccc(Cl)cc1	i	i	nt	i	2.1	nt	i
Cc1nc2c3ccccc3nc(NNC(=O)CCC(=O)N3CCN(c4ccccc4)CC3)n2n1	i	i	nt	i	2.28	nt	i
Cc1c(OCC(=O)C(C)(C)C)ccc2c(-c3ccccc3)cc(=O)oc12	i	i	nt	i	i	nt	nt
COc1ccc(C(=O)NC(C)C2CC3CCC2C3)c(OC)c1 (stereo unspecified)	i	i	nt	i	i	nt	nt
Cc1ccc(N2CC(NC(=O)C(=O)c3c[nH]c4ccccc34)CC2=O)cc1C (stereo unspecified)	i	i	nt	i	i	nt	nt
O=C(NCCCN1CCOCC1)c1ccc2c(c1)N(Cc1ccc(Cl)cc1)C(=O)c1ccccc1S2=O (stereo unspecified)	37	i	nt	i	i	nt	-48
CSc1ccc(/C=N/Nc2nc(C)cc(=O)[nH]2)cc1	i	i	i	i	i	i	nt
COc1cc2c(cc1OC)C(C)N(C(=O)Nc1ccccc1)CC2 (stereo unspecified)	i	i	nt	i	i	nt	nt
CC(NC(=O)c1ccc2nc[nH]c2c1)c1ccccc1 (stereo unspecified)	i	i	i	i	2.4	i	i
CCOc1ccc(CN2CCC(n3nccc3NC(=O)CCCc3ccccc3)CC2)cc1	i	2.2	nt	i	3.2	nt	i
COc1cccc(-c2noc(-c3ccc(Cl)nc3)n2)c1	i	i	i	i	i	i	nt
Cc1oc(-c2cccc(Cl)c2)nc1CS(=O)(=O)CC(=O)NC1CCCC1	i	i	nt	i	i	nt	nt
COc1ccc(CNC(=S)Nc2ccccc2)cc1Cl	i	i	nt	i	i	nt	nt
O=C(COc1ccccc1Cl)N1CCN(c2ccc([N+](=O)[O-])c(N3CCCCC3)c2)CC1	i	i	i	i	2.06	i	-60.9
CCOC(=O)c1c(NC(=O)Cn2cc([N+](=O)[O-])cn2)sc2c1CCC2	36	i	i	i	i	i	-91
O=C(CCCc1ccccc1)Nc1ccnn1C1CCN(Cc2ccccc2F)CC1	i	i	nt	i	i	nt	nt
Cn1c(C(O)c2ccc3c(c2)OCO3)nc2ccccc21 (stereo unspecified)	i	i	i	i	i	i	nt
Cc1ccc(CN2CCC(c3nc4ccc(Cl)cc4[nH]3)CC2)cc1	i	i	i	i	i	i	nt
O=C(Nc1cc(-c2ccccc2)[nH]n1)c1ccccc1F	i	i	nt	i	i	nt	nt
Cc1ccc(NS(=O)(=O)c2c(C(=O)N3CCCCCC3)c(C)n(C)c2C)c(Cl)c1	i	i	nt	i	i	nt	nt
SMILES	hIAP block	mIAP activ	bIAP inhibitor	mIAP block	hIAP activ	bIAP act	hIAP act confirm
COc1ccc(-c2nc(NC(=O)c3n[nH]c(=O)c4ccccc34)sc2C)cc1	i	i	i	i	2.15	i	i
Cc1ccc(C2CC2C(=O)NNC(=S)Nc2ccc(Cl)cc2)cc1 (stereo unspecified)	i	i	i	i	2.4	i	i
Cc1[nH]c2ccc(-c3nnc(SCC(=O)c4ccc(F)cc4)o3)cc2c1C	i	i	i	57	i	i	nt
Cc1nc2c3ccccc3nc(NNC(=O)CCC(=O)N3CCC(C)CC3)n2n1	i	i	nt	i	2.33	nt	i
COc1ccc(N2CCN(CCNC(=O)CCC(=O)NNc3nc4ccccc4c4nc(C)nn34)CC2)cc1	i	i	nt	i	2.5	nt	i
COc1cccc(C(=O)NCC(=O)NNc2ncnc(N)c2[N+](=O)[O-])c1	i	i	i	i	2.7	i	i
CC(=O)c1ccc(N=Nc2ccc(N(C)C)cc2)cc1	i	i	i	i	i	i	nt
C=CCN1C=CC(=CC=C(C#N)C#N)C=C1	35	i	nt	i	i	nt	i
CCOC(=O)c1sc(NC(=O)/C=C/c2ccccc2)nc1C	i	i	i	i	2.2	i	i
CC(=O)Nc1cccc(C(=O)NNC(=O)c2n[nH]c(=O)c3ccccc23)c1	i	i	nt	i	2.3	nt	-125
O=S(=O)(Nc1ccc2c(c1)OCCO2)c1ccc(Br)s1	i	i	i	i	2.1	i	i
CCc1nnc(NC(=O)CCC(=O)NC2CC2)s1	i	i	nt	i	i	nt	nt
O=C(CSc1nc(-c2ccco2)cc(C(F)(F)F)n1)NCCN1CCOCC1	i	i	i	i	i	i	nt
O=C(CCCc1ccccc1)Nc1ccnn1C1CCN(Cc2ccccc2)CC1	i	i	nt	i	i	nt	nt
C=C(C)CN(CC)C(=O)CCc1nnc(CCc2c[nH]c3ccccc23)o1	i	i	i	i	i	i	nt
O=C(NCc1ccco1)c1ccccc1Br	i	i	i	i	i	i	nt
Cc1ccc(S(=O)(=O)N2CCC(C(=O)Nc3ccc(S(=O)(=O)N4CCCC4)cc3)CC2)cc1	i	i	nt	i	i	nt	nt
O=C(CSc1nncn1-c1ccccc1F)NC1CC1	i	i	nt	i	i	nt	nt
COc1ccc(OC)c(NC(=O)c2cc(-c3cc(C)c(C)cc3O)n[nH]2)c1	i	i	nt	i	2.2	nt	i
CCN(CC)C(=O)COc1ccc(S(=O)(=O)N2CCOCC2)cc1	i	i	i	i	2.45	i	i
NC1=NC2(CCCCC2)N=C(Nc2ccc(Br)cc2)N1	i	4.3	i	i	i	i	nt
COc1cccc(-c2cccc(NC(=O)C3CCN(Cc4cnn(C)c4)CC3)c2)c1	i	i	nt	i	i	nt	nt
CCCOc1ccc(C(=O)NNC(=S)NC(C)=O)cc1	i	i	i	i	2.2	i	i
O=C(N=NC(=O)c1ccc2c(O)n(CC3CCCO3)c(O)c2c1)c1cccnc1 (stereo unspecified)	i	i	nt	i	i	nt	nt
Cc1ccc(SCCNC(=S)Nc2ccccc2)cc1	i	2.2	i	i	i	i	nt
CN(C)c1ccc(N=Nc2ccccc2Br)cc1	42	i	nt	i	i	nt	-104
NC1=NCC(O)=C1c1nc2ccccc2[nH]1	i	i	i	i	2.01	i	i
COc1ccc(-c2cc(C(=O)NNC(=O)c3csc(N4CCOCC4)n3)c3ccccc3n2)cc1OC	i	i	nt	i	2.35	nt	i

Assay outcomes (PubChem)
